{"source": "paper PMC8962836", "about": "(Journal of Alzheimer's disease : JAD, 2016)", "key": {"3xTgAD mouse model": {"test_system": "3xTgAD mouse model", "settings": "cited from earlier work"}, "Aβ levels": {"test_system": "Aβ levels", "settings": "cited from earlier work"}, "WT mice": {"test_system": "WT mice", "settings": "mouse, in vivo, ip"}, "AβPP/PS1 mice [1]": {"test_system": "AβPP/PS1 mice", "assay": "2-day radial-arm water maze", "type": "in vivo, mouse", "outline": "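2-day RAWM in AβPP/PS1 and WT littermates given vehicle or test compound daily. Compounds were dissolved in Tween-80 + DMSO, then diluted with vehicle. Mice were trained […] to find a goal-arm platform, alternating visible and hidden platform. Investigators were blind to treatment and genotype. Data are mean ± SEM, analysed by two-way repeated-measures ANOVA.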"}, "calpain 1": {"test_system": "calpain 1", "settings": "read-out: IC50 calpain 1; cited from earlier work"}, "[2]": {"test_system": "Aβ42-induced LTP impairment in hippocampal slices", "type": "cell-based, mouse", "settings": "compound 650 nM co-administered with Aβ42 (200 nM, 20 min)", "outline": "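Mouse transverse hippocampal slices (400 μm) were kept in an interface chamber at 29°C. Aβ42 oligomers were formed overnight at 4°C in ACSF, then diluted in vehicle. Test compound (Tween-80/DMSO stock diluted in vehicle) was perfused with Aβ42 for 20 min before tetanization, and responses were recorded for 120 min. Data are % of control or (co-treatment/Aβ42 alone)×100; mean ± SEM, repeated-measures two-way ANOVA.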"}, "[3]": {"assay": "Pharmacokinetic assessment in plasma", "type": "in vivo, ICR mice", "outline": "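Male ICR mice (54 total; 3 groups of 18) were dosed i.p. with test compound in Tween-80 + DMSO diluted with vehicle. Plasma was separated by centrifugation (11,000 rpm, 5 min), stored at –80°C, and 25 μl was processed for LC/MS/MS. Calibration standards were spiked into heparinized blank mouse plasma at 3.00–10,000 ng/ml.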"}, "AβPP/PS1 mice [4]": {"test_system": "AβPP/PS1 mice", "assay": "Contextual fear conditioning", "type": "in vivo, mouse", "outline": "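AβPP/PS1 and WT littermates got daily vehicle or test compound (Tween-80/DMSO, then vehicle-diluted). Training: one mouse per room, 2 min in the conditioning chamber, 0.50 mA foot shock for 2 s in the last 2 s, then 30 s more before returning to the home cage. Contextual freezing was scored. Investigators were blind to treatment and genotype; n = 8–18 per group; mean ± SEM, one-way ANOVA.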"}, "mice": {"test_system": "mice", "settings": "mouse, in vivo"}, "[5]": {"test_system": "calpain (calpain-generated spectrin fragment around 145 kDa)", "assay": "Spectrin western blotting of hippocampal homogenates after in vivo treatment", "parameters": "species or system mouse", "outline": "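Hippocampi were taken from mice given test compound or vehicle. Tissue was homogenized in 62.5 mM Tris-HCl pH 6.8, 3% LDS, 1 mM DTT, held 10 min at 4°C, sonicated and centrifuged (20,000 rpm, 5 min). Extracts (15 μg/lane; vehicle also 20 μg) ran on 3–8% Tris-Acetate gels. Blots were probed with spectrin and β-III-tubulin antibodies (1:1,000) for the ~145 kDa calpain fragment.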"}, "[6]": {"settings": "daily treatment from age 2 months until 7 months"}}, "note": "Where “and” joins values, the source holds several entries; their conditions need not be identical. Equal entries are not always repeated. Entries after “also recorded” stand apart in the source; their conditions may differ."}
{"compound": "CCN(CC)Cc1ccc(/C=C/c2ccccc2C(=O)NC(Cc2ccccc2)C(=O)C(N)=O)cc1", "note": "(centres unmarked) [A-705253]", "values": [{"measurement": "Activity in 3xTgAD mouse model", "setting": "3xTgAD mouse model", "result": "rescuing memory defects, and reducing levels of BACE enzyme, Aβ deposits, and overall neuroinflammation"}]}
{"compound": "CC(C)C[C@H](NS(=O)(=O)c1ccccc1)C(=O)N[C@@H](C(C)C)[C@@H](O)c1c(-c2ccccc2)c1=O", "note": "[BDA-410]", "values": [{"measurement": "Effect on Aβ levels", "setting": "Aβ levels", "result": "do not have any effect on Aβ levels"}]}
{"compound": "CC(C)C[C@H](NC(=O)[C@H]1O[C@@H]1C(=O)O)C(=O)NCCCCN=C(N)N", "note": "[E64]", "values": [{"measurement": "Effect on Aβ levels", "setting": "Aβ levels", "result": "do not have any effect on Aβ levels"}]}
{"compound": "O=C(NCc1cn(-c2ccc(F)cc2)nn1)[C@H](Cc1cscn1)NC(=O)[C@H]1O[C@@H]1C(=O)O", "note": "[NYC488]", "values": [{"measurement": "Maximum tolerated dose (MTD)", "setting": "WT mice", "result": 200, "unit": "mg/kg"}, {"measurement": "RAWM performance of WT littermates", "setting": "AβPP/PS1 mice [1]; WT littermates, treatment 2 to 3 months of age", "result": "did not affect the WT littermate performance"}, {"measurement": "Spatial memory defect (2-day RAWM) in AβPP/PS1 mice", "setting": "AβPP/PS1 mice [1]; daily treatment from age 2 months until 3 months", "result": "ameliorated the defect in spatial memory; also recorded: ameliorated the deficit in RAWM performance"}, {"measurement": "Spatial memory defect (2-day RAWM) in AβPP/PS1 mice", "setting": "AβPP/PS1 mice [1]; [6]", "result": "ameliorated the defect in spatial memory"}, {"measurement": "IC50", "setting": "calpain 1", "result": "< 0.1", "unit": "µM"}, {"measurement": "Rescue of Aβ42-induced LTP impairment (phenotypic screening)", "setting": "[2]", "result": "robust results; also recorded: surpassed E64 benchmark in the LTP rescue assay"}, {"measurement": "Absolute bioavailability", "setting": "[3]; i.p., equimolar dose (7.57/7.86/7.83 mg/kg)", "result": 41.3, "unit": "%"}, {"measurement": "Half-life", "setting": "[3]; plasma, i.p., equimolar dose (7.57/7.86/7.83 mg/kg)", "result": "0.6 h and ~ 0.6 h"}, {"measurement": "Absorption", "setting": "[3]; upon i.p. injection", "result": "rapidly absorbed"}, {"measurement": "Contextual fear memory defect in AβPP/PS1 mice", "setting": "AβPP/PS1 mice [4]; daily treatment from age 2 months until 3 months, 7.57/7.86/7.83 mg/kg", "result": "ameliorated the defect in contextual fear memory"}, {"measurement": "Contextual fear memory defect in AβPP/PS1 mice", "setting": "AβPP/PS1 mice [4]; [6]", "result": "ameliorated the defect in contextual fear memory"}, {"measurement": "Clinical signs of toxicity after acute single dose at MTD", "setting": "mice", "result": "No clinical signs of toxicity"}, {"measurement": "Prevention of calpain-generated spectrin fragments in hippocampus", "setting": "[5]; i.p. treatment for 12 days, same doses as PK", "result": "dramatically reduced the amount of fragments"}, {"measurement": "Ability to cross the blood-brain barrier and inhibit calpain in the brain", "setting": "[5]; inferred from spectrin fragment decrease after systemic administration", "result": "cross the blood-brain barrier (BBB) and inhibit calpain in the brain"}]}
